Data as given in ChEMBL document CHEMBL3804799, “Synthesis and Biological Evaluation of Novel σ1 Receptor Ligands for Treating Neuropathic Pain: 6-Hydroxypyridazinones” (J Med Chem, 2016).

How the values were obtained:
[1] = target: Sigma non-opioid intracellular receptor 1 (Cavia porcellus, UniProt Q60492); assay: Displacement of [3H]-(+)-pentazocine from Sigma1 receptor in Dunkin Hartley guinea pig brain membrane after 180 mins by liquid scintillation counting analysis
Procedure, shortened: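 Guinea pig brain (minus cerebellum) P2 membranes in Tris-HCl. Incubated with [³H]-(+)-pentazocine (4.0 nM solution added) in pH 8.0 buffer, 25 °C for 180 min; nonspecific binding with haloperidol. Filtered through PEI-presoaked GF/B filters; scintillation counting. Compounds in 5% DMSO, six concentrations (10⁻⁵–10⁻¹⁰ M). […] At least three experiments.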

Cavia porcellus = species: Cavia porcellus; assay: Selectivity ratio of Ki for Sigma2 receptor in Dunkin Hartley guinea pig brain membrane to Ki for Sigma1 receptor in Dunkin Hartley guinea pig brain membrane
Procedure, shortened: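 Guinea pig brain P2 membranes, minus cerebellum. σ1: [3H]-(+)-pentazocine, haloperidol for nonspecific binding, 25 °C for 180 min. σ2: 3 nM [3H]-DTG with 400 nM (+)-SKF-10047 masking σ1, DTG for nonspecific binding, 25 °C for 120 min. Six concentrations, 10⁻⁵ to 10⁻¹⁰. Filter-bound radioactivity counted. Hill-fit IC50 converted by Cheng–Prusoff, at least three experiments each; ratio σ2 Ki/σ1 Ki.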

[2] = Displacement of [3H]-DTG from Sigma2 receptor in Dunkin Hartley guinea pig brain membrane after 120 mins by liquid scintillation counting analysis in presence of sigma1 blocker (+)-SKF-10047; parameters: species or system Cavia porcellus
Procedure, shortened: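 Guinea pig brain P2 membranes incubated with 3 nM [³H]-DTG plus 400 nM (+)-SKF-10047 to block σ1 sites, Tris-HCl pH 8.0, 25 °C for 120 min; nonspecific binding with DTG. Filtration on PEI-presoaked GF/B filters, scintillation counting. […] At least three experiments.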

[3] = Acute toxicity in po dosed Kun Ming mouse assessed as mortality after 24 hrs; assay type: organism-based; conditions: in vivo
Procedure, shortened: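 Mice, 10 per group, given a single oral dose (10 mL/kg) of 0.5% methylcellulose vehicle or test compound at 200, 500, 1000, 1500 or 2000 mg/kg. Survivors were counted 24 h after dosing and percent mortality per group was calculated. LD50 was derived by statistical analysis.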

[4] = target: Voltage-gated inwardly rectifying potassium channel KCNH2 (Homo sapiens, UniProt Q12809); assay: Inhibition of human ERG expressed in HEK293 cells assessed as tail current at -50 mV holding potential by whole-cell patch clamp method
Voltage-gated inwardly rectifying potassium channel KCNH2, sequence (Q12809 whole entry): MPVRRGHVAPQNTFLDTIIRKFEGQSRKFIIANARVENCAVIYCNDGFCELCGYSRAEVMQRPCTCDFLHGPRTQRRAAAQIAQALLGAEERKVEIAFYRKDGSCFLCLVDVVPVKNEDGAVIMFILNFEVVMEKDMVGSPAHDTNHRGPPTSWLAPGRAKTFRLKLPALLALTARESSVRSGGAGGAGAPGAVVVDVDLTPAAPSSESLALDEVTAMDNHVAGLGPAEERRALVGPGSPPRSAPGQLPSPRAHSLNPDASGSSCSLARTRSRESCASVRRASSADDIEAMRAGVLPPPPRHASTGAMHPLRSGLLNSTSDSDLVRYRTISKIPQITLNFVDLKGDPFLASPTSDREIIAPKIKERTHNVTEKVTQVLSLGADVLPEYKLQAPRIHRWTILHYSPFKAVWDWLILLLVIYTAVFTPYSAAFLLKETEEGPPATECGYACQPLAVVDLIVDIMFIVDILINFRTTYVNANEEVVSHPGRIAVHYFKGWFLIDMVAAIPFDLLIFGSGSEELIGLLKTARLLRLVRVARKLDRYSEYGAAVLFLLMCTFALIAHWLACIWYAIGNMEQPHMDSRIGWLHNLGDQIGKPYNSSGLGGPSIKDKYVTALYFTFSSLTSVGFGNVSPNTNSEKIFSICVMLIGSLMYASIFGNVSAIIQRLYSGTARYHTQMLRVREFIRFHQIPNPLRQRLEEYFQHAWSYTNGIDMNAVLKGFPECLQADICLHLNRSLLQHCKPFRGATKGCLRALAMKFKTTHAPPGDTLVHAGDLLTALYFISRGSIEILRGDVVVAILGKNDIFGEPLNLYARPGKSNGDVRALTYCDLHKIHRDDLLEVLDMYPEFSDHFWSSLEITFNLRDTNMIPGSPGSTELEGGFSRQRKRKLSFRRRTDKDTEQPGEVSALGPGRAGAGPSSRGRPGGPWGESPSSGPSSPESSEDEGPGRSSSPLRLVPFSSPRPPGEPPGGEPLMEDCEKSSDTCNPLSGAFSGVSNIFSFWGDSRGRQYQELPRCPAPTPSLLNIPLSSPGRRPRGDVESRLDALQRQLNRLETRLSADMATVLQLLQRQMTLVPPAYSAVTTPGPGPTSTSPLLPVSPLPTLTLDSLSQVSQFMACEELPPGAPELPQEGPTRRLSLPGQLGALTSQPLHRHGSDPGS

Mus musculus [5] = assay: Toxicity in Kun Ming mouse assessed as reduction in the permanence time on the rotating rod at 80 mg/kg, ig measured after 30 to 120 mins by rotarod test; assay type: organism-based; conditions: in vivo, po
Procedure, shortened: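 Mice were pre-trained; any that could not stay 300 s on the rod at 10 rpm were excluded. Latency to fall from the rod rotating at 10 rpm was recorded 30, 60, 90 and 120 min after intragastric dosing. 8–10 mice per group.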

Mus musculus [6] = assay: Antiallodynic activity in Kun Ming mouse assessed as paw licking time at 160 mg/kg, ig administered 15 mins prior to formalin challenge measured after15 to 45 mins post formalin dosing; assay type: functional
Procedure, shortened: (§1)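 Mice received 20 μL of 2.5% formalin (0.92% formaldehyde) in the dorsal right hind paw. Time spent licking or biting the paw was scored at 0–5 min (phase I) and 15–45 min (phase II), with a mirror behind the glass cylinder. Vehicle was 30% PEG 400 at 10 mL/kg, given 15 min before formalin. n = 10–12 per group. % antinociception = (LT_V − LT_D)/LT_V × 100.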

Mus musculus [7] = assay: Antiallodynic activity in Kun Ming mouse assessed as paw biting time at 160 mg/kg, ig administered 15 mins prior to formalin challenge measured after 15 to 45 mins post formalin dosing; assay type: functional; procedure, shortened: as §1

Sigma non-opioid intracellular receptor 1, sequence (Q60492 whole entry): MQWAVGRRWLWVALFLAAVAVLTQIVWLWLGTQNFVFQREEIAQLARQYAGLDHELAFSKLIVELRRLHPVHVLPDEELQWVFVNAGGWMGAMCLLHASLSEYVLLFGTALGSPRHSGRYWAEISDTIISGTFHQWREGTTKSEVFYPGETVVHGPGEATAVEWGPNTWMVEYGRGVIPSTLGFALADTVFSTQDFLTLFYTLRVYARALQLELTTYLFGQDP

SMILES: CC1CCN(CCCOc2ccc(=O)n(-c3ccc4ccccc4c3)n2)CC1
- Ki [1]: 84.1 nM
- Ratio Ki (Cavia porcellus): 10.8
- Ki [2]: 913 nM

SMILES: CC1CCN(CCCOc2ccc(=O)n(-c3ccc(F)cc3)n2)CC1
- Ki [1]: 19.8 nM
- Ratio Ki (Cavia porcellus): 81.7
- Ki [2]: 1620 nM

SMILES: CC1CC(C)CN(CCCCOc2ccc(=O)n(-c3ccccc3)n2)C1 (stereo not given)
- Ki [1]: 222 nM
- Ratio Ki (Cavia porcellus): 6.2
- Ki [2]: 1370 nM

SMILES: CN1CCN(CCCOc2ccc(=O)n(-c3ccccc3)n2)CC1
- Ki [1]: 31.7 nM
- Ratio Ki (Cavia porcellus): 11.9
- Ki [2]: 376 nM

SMILES: Cc1ccc(-n2nc(OCCCN3CCCCC3)ccc2=O)cc1
- Ki [1]: 69 nM
- Ratio Ki (Cavia porcellus): 18.6
- Ki [2]: 1280 nM

SMILES: O=c1ccc(OCCCN2CCCCC2)nn1-c1ccccc1
- Ki [1]: 21.4 nM
- Ratio Ki (Cavia porcellus): 50.2
- Ki [2]: 1070 nM

SMILES: CC1CCN(CCCOc2ccc(=O)n(-c3cccc(Cl)c3Cl)n2)CC1
- Ki [1]: 55 nM
- Ratio Ki (Cavia porcellus): 21.8
- Ki [2]: 1200 nM

SMILES: O=c1c2c(c(OCCCN3CCCCC3)nn1-c1ccc(Cl)c(Cl)c1)CCCC2
- Ki [1]: 104 nM
- Ratio Ki (Cavia porcellus): 8.9
- Ki [2]: 934 nM

SMILES: CC1CCN(CCCCOc2ccc(=O)n(-c3ccccc3)n2)CC1
- Ki [1]: 143 nM
- Ratio Ki (Cavia porcellus): 10.1
- Ki [2]: 1440 nM

SMILES: CN1CCCN(CCCOc2ccc(=O)n(-c3ccccc3)n2)CC1
- Ki [1]: 30.3 nM
- Ratio Ki (Cavia porcellus): 16.8
- Ki [2]: 508 nM

SMILES: O=c1ccc(OCCCN2CCCC2)nn1-c1ccccc1
- Ki [1]: 35.5 nM
- Ratio Ki (Cavia porcellus): 12.9
- Ki [2]: 458 nM

SMILES: CC1CCN(CCCOc2ccc(=O)n(-c3ccc(Cl)cc3)n2)CC1
- Ki [1]: 9.5 nM
- LD50 at 24 h [3]: 717 mg/kg
- Ki [2]: 1780 nM

SMILES: O=c1ccc(OCCCN2CCCCC2)nn1-c1ccc(Cl)cc1
- Ki [1]: 9.8 nM
- LD50 at 24 h [3]: 754 mg/kg
- IC50 [4]: 1450 nM
- Ratio Ki (Cavia porcellus): 160
- Ki [2]: 1570 nM

SMILES: O=C1CCN(CCCOc2ccc(=O)n(-c3ccccc3)n2)CC1
- Ki [1]: 580 nM
- Ki [2]: > 2000 nM

SMILES: CC1CCN(CCCOc2ccc(=O)n(-c3ccccc3)n2)CC1
- Ki [1]: 28 nM
- Ratio Ki (Cavia porcellus): 52.3
- Ki [2]: 1460 nM

SMILES: Cc1cc(OCCN2CCOCC2)nn1-c1ccc2ccccc2c1
- Activity (Mus musculus [5]): Toxic
- Ki [2]: > 2000 nM

SMILES: CC1CCN(CCCOc2ccc(=O)n(-c3ccc(F)c(Cl)c3)n2)CC1
- Time (Mus musculus [6]): 59.65 s
- Ki [1]: 10 nM
- LD50 at 24 h [3]: 1530 mg/kg
- IC50 [4]: 2160 nM
- Time (Mus musculus [7]): 56.43 s
- Ratio Ki (Cavia porcellus): 163
- Ki [2]: 1630 nM

SMILES: O=c1ccc(OCCCN2CCOCC2)nn1-c1ccccc1
- Ki [1]: 66.3 nM
- Ratio Ki (Cavia porcellus): 7.6
- Ki [2]: 502 nM

SMILES: CC(C)N(CCCOc1ccc(=O)n(-c2ccccc2)n1)C(C)C
- Ki [1]: 98.1 nM
- Ratio Ki (Cavia porcellus): 11.4
- Ki [2]: 1120 nM

SMILES: CC1CCN(CCCOc2ccc(=O)n(-c3ccc(Cl)c(Cl)c3)n2)CC1
- Ki [1]: 5 nM
- LD50 at 24 h [3]: 575 mg/kg
- IC50 [4]: 1460 nM
- Ratio Ki (Cavia porcellus): 348
- Ki [2]: 1740 nM

SMILES: O=c1ccc(OCCCN2CCCCC2)nn1-c1cc(Cl)cc(Cl)c1
- Ki [1]: 30 nM
- Ratio Ki (Cavia porcellus): 43.3
- Ki [2]: 1300 nM

SMILES: Cc1ccc(-n2nc(OCCCN3CCC(C)CC3)ccc2=O)cc1
- Ki [1]: 61.6 nM
- Ratio Ki (Cavia porcellus): 25.1
- Ki [2]: 1550 nM

SMILES: CCN1CCN(CCCOc2ccc(=O)n(-c3ccccc3)n2)CC1
- Ki [1]: 40.1 nM
- Ratio Ki (Cavia porcellus): 15.5
- Ki [2]: 620 nM

SMILES: O=c1ccc(OCCCN2CCCCC2)nn1-c1cc(Cl)ccc1Cl
- Ki [1]: 45 nM
- Ratio Ki (Cavia porcellus): 20
- Ki [2]: 902 nM

SMILES: Cc1c(OCCCN2CCCCC2)nn(-c2ccc(Cl)c(Cl)c2)c(=O)c1C
- Ki [1]: 66.6 nM
- Ratio Ki (Cavia porcellus): 21.4
- Ki [2]: 1430 nM

SMILES: O=c1ccc(OCCCN2CCCCC2)nn1-c1ccc(Cl)cc1Cl
- Ki [1]: 25 nM
- Ratio Ki (Cavia porcellus): 32.3
- Ki [2]: 809 nM

SMILES: CC1CC(C)CN(CCCOc2ccc(=O)n(-c3ccccc3)n2)C1 (stereo not given)
- Ki [1]: 46 nM
- Ratio Ki (Cavia porcellus): 39.6
- Ki [2]: 1820 nM

SMILES: O=c1ccc(OCCCN2CCCCC2)nn1-c1cccc(Cl)c1Cl
- Ki [1]: 48 nM
- Ratio Ki (Cavia porcellus): 33.6
- Ki [2]: 1620 nM

SMILES: O=c1c2ccccc2c(OCCCN2CCCCC2)nn1-c1ccc(Cl)c(Cl)c1
- Ki [1]: 140 nM
- Ratio Ki (Cavia porcellus): 10.8
- Ki [2]: 1510 nM

SMILES: O=c1ccc(OCCCCN2CCCCC2)nn1-c1ccccc1
- Ki [1]: 124 nM
- Ratio Ki (Cavia porcellus): 13.9
- Ki [2]: 1720 nM

SMILES: CC1CCN(CCCOc2ccc(=O)n(-c3cc(Cl)cc(Cl)c3)n2)CC1
- Ki [1]: 43 nM
- Ratio Ki (Cavia porcellus): 30.7
- Ki [2]: 1320 nM

SMILES: CC1CCN(CCCOc2ccc(=O)n(-c3ccc(F)c(F)c3)n2)CC1
- Time (Mus musculus [6]): 59.65 s
- Ki [1]: 15 nM
- LD50 at 24 h [3]: 1300 mg/kg
- IC50 [4]: 2680 nM
- Time (Mus musculus [7]): 56.43 s
- Ratio Ki (Cavia porcellus): 113
- Ki [2]: 1700 nM

SMILES: CC1CCN(CCCOc2ccc(=O)n(-c3ccc(Cl)cc3Cl)n2)CC1
- Ki [1]: 35 nM
- Ratio Ki (Cavia porcellus): 31.4
- Ki [2]: 1100 nM

SMILES: O=c1ccc(OCCCN2CCCCC2)nn1-c1ccc(F)c(Cl)c1
- Ki [1]: 10 nM
- LD50 at 24 h [3]: 900 mg/kg
- IC50 [4]: 980 nM
- Ratio Ki (Cavia porcellus): 158
- Ki [2]: 1580 nM

SMILES: O=c1ccc(OCCCN2CCCCC2)nn1-c1ccc2ccccc2c1
- Ki [1]: 74.1 nM
- Ratio Ki (Cavia porcellus): 12.1
- Ki [2]: 895 nM

SMILES: O=c1ccc(OCCCN2CCCCC2)nn1-c1ccc(F)c(F)c1
- Ki [1]: 8 nM
- LD50 at 24 h [3]: 780 mg/kg
- Ki [2]: 1910 nM

SMILES: O=c1ccc(OCCN2CCCCC2)nn1-c1ccccc1
- Ki [1]: > 2000 nM
- Ki [2]: > 2000 nM

SMILES: O=c1ccc(OCCCN2CCCCC2)nn1C1CCCC1
- Ki [1]: > 2000 nM
- Ki [2]: > 2000 nM

SMILES: CC1CCN(CCCOc2ccc(=O)n(-c3cc(Cl)ccc3Cl)n2)CC1
- Ki [1]: 60 nM
- Ratio Ki (Cavia porcellus): 14.5
- Ki [2]: 870 nM

SMILES: O=c1ccc(OCCCN2CCCCC2)nn1-c1ccc(F)cc1
- Ki [1]: 17 nM
- Ki [2]: > 2000 nM

SMILES: CN(C)CCCOc1ccc(=O)n(-c2ccccc2)n1
- Ki [1]: 108 nM
- Ratio Ki (Cavia porcellus): 7.57
- Ki [2]: 818 nM

SMILES: CCN(CC)CCCOc1ccc(=O)n(-c2ccccc2)n1
- Ki [1]: 96.5 nM
- Ratio Ki (Cavia porcellus): 12.1
- Ki [2]: 1170 nM
